Where two headings read alike, the source gives them in different places.

This note sets out measurements from paper PMC11843339 (ACS Bio & Med Chem Au, 2024).

Data set [1] relates to 143B. Kind of data set: MTT cytotoxicity assay, 143B cells. It is filed as cell-based, human. The note with it: 72 h, read-out: cytotoxic activity IC50. Put shortly:
(§1)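 Human osteosarcoma cells (from ATCC) were seeded at 5 × 10^3 per well and left to attach overnight at 37 °C, 5% CO2. They were then exposed to test compound for 72 h. Medium was replaced with 0.5 mg/mL MTT in culture medium for 2 h at 37 °C, and formazan was dissolved in DMSO. OD was read at 570 nm, survival was calculated as % of untreated control OD, and runs were done in triplicate.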
(In general: Tetrazolium dyes change colour on reduction, which living cells bring about.)

Data set [2] concerns MNNG/HOS. The data set can be described thus: MTT cytotoxicity assay, MNNG/HOS cells. It is filed as cell-based, human. The settings on record: 72 h, read-out: cytotoxic activity IC50. Put shortly: as §1
Data set [3] deals with U2OS. The data set can be described thus: MTT cytotoxicity assay, U2OS cells. It is filed as cell-based, human. The note with it: 72 h, read-out: cytotoxic activity IC50. Put shortly:
as §1

In data set [4] the test system is SaOS-2. Kind of data set: MTT cytotoxicity assay, SaOS-2 cells. The note with it: read-out: cytotoxic activity IC50. It is filed as cell-based, human. Put shortly:
as §1

For data set [5], the system named is osteosarcoma cancer cell lines (MNNG/HOS, U2OS, 143B, SaOS-2). The data set can be described thus: MTT cytotoxicity, summary over osteosarcoma cell lines. It is filed as cell-based, human. The note with it: for IC50: Homo sapiens, 72 h, read-out: IC50 range against all OS cell lines. Put shortly:
as §1

Data set [6] can be described thus: MTT cell viability, normal osteoblast cells hFOB 1.19. It is filed as cell-based, human. The settings on record: human, hFOB 1.19 normal osteoblast cells. Put shortly: (§2)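 Normal human osteoblasts (hFOB 1.19, from ATCC) were exposed to test compound at 0.1, 1.0, 10.0 and 100.0 μM for 72 h. Viability was read by MTT: 0.5 mg/mL for 2 h at 37 °C, DMSO solubilisation, OD at 570 nm. Values are expressed relative to untreated control set at 100%, as mean ± SD (n = 3).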

Data set [7] has as its system hFOB 1.19. The description is as above. It is filed as cell-based, human. The settings on record: at the tested concentrations (0.1-100 μM), in words. Put shortly:
as §2

Data set [8] concerns the target human IMPDH1 (Homo sapiens, UniProt P20839). The data set can be described thus: IMPDH1 inhibitory assay. It counts as biochemical.
Data set [9] concerns the target human IMPDH2 (Homo sapiens, UniProt P12268). The data set can be described thus: IMPDH2 inhibitory assay. It counts as biochemical.

human IMPDH1, sequence (P20839 whole entry): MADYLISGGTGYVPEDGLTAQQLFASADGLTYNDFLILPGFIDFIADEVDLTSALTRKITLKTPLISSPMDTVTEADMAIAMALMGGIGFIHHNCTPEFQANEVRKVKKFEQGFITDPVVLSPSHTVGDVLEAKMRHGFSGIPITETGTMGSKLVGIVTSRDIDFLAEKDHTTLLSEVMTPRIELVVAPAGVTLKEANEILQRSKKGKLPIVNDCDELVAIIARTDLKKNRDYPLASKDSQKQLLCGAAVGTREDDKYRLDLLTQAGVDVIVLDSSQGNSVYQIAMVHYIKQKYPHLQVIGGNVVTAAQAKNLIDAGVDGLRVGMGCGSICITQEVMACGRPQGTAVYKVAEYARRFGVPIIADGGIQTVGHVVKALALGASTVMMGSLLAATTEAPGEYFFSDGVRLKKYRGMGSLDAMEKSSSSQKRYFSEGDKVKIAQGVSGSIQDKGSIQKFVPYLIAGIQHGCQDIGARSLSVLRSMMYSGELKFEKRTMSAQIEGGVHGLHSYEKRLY

One may read the IC50 as the concentration at which inhibition is half-maximal. Turning to `COc1c(C)c2c(c(O[Si](C)(C)C(C)(C)C)c1C/C=C(\C)CCC(=O)O[Si](C)(C)C(C)(C)C)C(=O)OC2` [Compound 2a, tert-Butyldimethylsilyl (E)-6-(4-((tert-Butyldimethylsilyl)oxy)-6-methoxy-7-methyl-3-oxo-1,3-dihydroisobenzofuran-5-yl)-4-methylhex-4-enoate], the 50% inhibitory concentration (IC50) in data set [1] (Homo sapiens, 143B) is 4.12 ± 0.28 µM; in data set [2] (Homo sapiens, HOS), 1.36 ± 0.76 µM; in [3] (Homo sapiens, U2OS), 3.8 ± 0.88 µM; in data set [4] (Homo sapiens, SAOS-2, 72 h), 5.43 ± 2.87 µM; in [5] it was 1.36 to 5.43 µM.
In the same order, the values of `COc1c(C)c2c(c(O[Si](c3ccccc3)(c3ccccc3)C(C)(C)C)c1C/C=C(\C)CCC(=O)O[Si](c1ccccc1)(c1ccccc1)C(C)(C)C)C(=O)OC2` [Compound 2b, tert-Butyldiphenylsilyl (E)-6-(4-((tert-Butyldiphenylsilyl)oxy)-6-methoxy-7-methyl-3-oxo-1,3-dihydroisobenzofuran-5-yl)-4-methylhex-4-enoate] are 5.85 ± 0.54 µM, 1.18 ± 0.74 µM, 2.52 ± 0.96 µM, 5.8 ± 1.15 µM and 1.18 to 5.85 µM.
In the same order, the values of `COc1c(C)c2c(c(O[Si](C(C)C)(C(C)C)C(C)C)c1C/C=C(\C)CCC(=O)O[Si](C(C)C)(C(C)C)C(C)C)C(=O)OC2` [Compound 2c, Triisopropylsilyl (E)-6-(6-Methoxy-7-methyl-3-oxo-4-((triisopropylsilyl)oxy)-1,3-dihydroisobenzofuran-5-yl)-4-methylhex-4-enoate] are 63.1 ± 3.2 µM, 6.82 ± 3.51 µM, 24.43 ± 0.04 µM, 17.4 ± 9.03 µM and 6.82 to 63.9 µM.
One may read the viability as a read-out of living cells in per cent, often relative to untreated cells. `COc1c(C)c2c(c(O)c1C/C=C(\C)CCC(=O)O[Si](c1ccccc1)(c1ccccc1)c1ccccc1)C(=O)OC2` [Compound 2d, Triphenylsilyl (E)-6-(4-Hydroxy-6-methoxy-7-methyl-3-oxo-1,3-dihydroisobenzofuran-5-yl)-4-methylhex-4-enoate]: the IC50 in [1] (Homo sapiens, 143B) was 1.65 ± 0.26 µM; in data set [2] (Homo sapiens, HOS), 0.64 ± 0.15 µM; in data set [3] (Homo sapiens, U2OS), 1.01 ± 0.4 µM; in [4] (Homo sapiens, SAOS-2, 72 h) it was 2.27 ± 0.68 µM; in data set [5] it was 0.64 to 2.27 µM. Moreover, the viability at 72 h, 0.1 µM in [6] is 93.9 ± 1.01%. This molecule also displayed a viability at 72 h, 1 µM in data set [6] of 92 ± 1.78%. The molecule further came in with a viability at 72 h, 10 µM in [6] of 84.5 ± 2.95%. Further, the viability at 72 h, 100 µM in data set [6] amounted to 73.3 ± 1.39%. The “cytotoxicity to human normal osteoblast cells (hFOB 1.19)” value in data set [7] is “low cytotoxicity”. Besides, the Ki in data set [8] (read-out: Ki,app (apparent tight-binding inhibition constant), IMPDH1, IMP 100 μM, NAD+ 200 μM, NO = No inhibition observed) was above 100 µM; in data set [9] it was 1.8 µM. Also, the “fold more potent than carbon compound 2e” value in data set [5] (143B and SaOS cell lines, versus 2e) was in the range of 2 to 3 fold.
`COc1c(C)c2c(c(O)c1C/C=C(\C)CCC(=O)OC(c1ccccc1)(c1ccccc1)c1ccccc1)C(=O)OC2` [Compound 2e, Trityl (E)-6-(4-Hydroxy-6-methoxy-7-methyl-3-oxo-1,3-dihydroisobenzofuran-5-yl)-4-methylhex-4-enoate]: the IC50 in [1] (Homo sapiens, 143B) is 5.13 ± 1.1 µM; in [2] (Homo sapiens, HOS), 0.68 ± 0.11 µM; in data set [3] (Homo sapiens, U2OS), 0.98 ± 0.035 µM; in [4] (Homo sapiens, SAOS-2, 72 h), 4.83 ± 0.5 µM; in [5], 0.68 to 5.13 µM.
With `COc1c(C)c2c(c(O[Si](C)(C)C(C)(C)C)c1C/C=C(\C)CCC(=O)O)C(=O)OC2` [Compound 3a, (E)-6-(4-((tert-Butyldimethylsilyl)oxy)-6-methoxy-7-methyl-3-oxo-1,3-dihydroisobenzofuran-5-yl)-4-methylhex-4-enoic acid], the IC50 came to 3.9 ± 0.76 µM in [1] (Homo sapiens, 143B); 0.86 ± 0.2 µM in [2] (Homo sapiens, HOS); 2.31 ± 1.26 µM in data set [3] (Homo sapiens, U2OS); 4.55 ± 2.6 µM in data set [4] (Homo sapiens, SAOS-2, 72 h).
`COc1c(C)c2c(c(O[Si](C(C)C)(C(C)C)C(C)C)c1C/C=C(\C)CCC(=O)O)C(=O)OC2` [Compound 3c, (E)-6-(6-Methoxy-7-methyl-3-oxo-4-((triisopropylsilyl)oxy)-1,3-dihydroisobenzofuran-5-yl)-4-methylhex-4-enoic acid]: the IC50 was 6.31 ± 0.4 µM in data set [1] (Homo sapiens, 143B); 2.68 ± 1.02 µM in data set [2] (Homo sapiens, HOS); 3.75 ± 1.06 µM in [3] (Homo sapiens, U2OS); 5.44 ± 0.82 µM in [4] (Homo sapiens, SAOS-2, 72 h).
In the same order, the values of `COc1c(C)c2c(c(O)c1C/C=C(\C)CCC(=O)O[Si](c1ccccc1)(c1ccccc1)C(C)(C)C)C(=O)OC2` [Compound 4b, tert-Butyldiphenylsilyl (E)-6-(4-Hydroxy-6-methoxy-7-methyl-3-oxo-1,3-dihydroisobenzofuran-5-yl)-4-methylhex-4-enoate] are 6.8 ± 1.41 µM, 13 ± 4.24 µM, 1.85 ± 0.07 µM and 1.85 ± 0.35 µM.
In the same order, the values of `COc1c(C)c2c(c(O)c1C/C=C(\C)CCC(=O)O[Si](C(C)C)(C(C)C)C(C)C)C(=O)OC2` [Compound 4c, Triisopropylsilyl (E)-6-(4-Hydroxy-6-methoxy-7-methyl-3-oxo-1,3-dihydroisobenzofuran-5-yl)-4-methylhex-4-enoate] are 35 ± 9.9 µM, 5.7 ± 0.71 µM, 0.92 µM and 5.5 ± 1.51 µM.
With `COc1c(C)c2c(c(O[Si](c3ccccc3)(c3ccccc3)C(C)(C)C)c1C/C=C(\C)CCC(=O)ON1C(=O)c3ccccc3C1=O)C(=O)OC2` [Compound 5a, 1,3-Dioxoisoindolin-2-yl (E)-6-(4-((tert-Butyldiphenylsilyl)oxy)-6-methoxy-7-methyl-3-oxo-1,3-dihydroisobenzofuran-5-yl)-4-methylhex-4-enoate], the IC50 is 31 ± 1.41 µM in [1] (Homo sapiens, 143B); 19.5 ± 3.54 µM in [2] (Homo sapiens, HOS); 10.2 ± 3.89 µM in [3] (Homo sapiens, U2OS); 12 µM in data set [4] (Homo sapiens, SAOS-2, 72 h).
In the same order, the values of `COc1ccc(CCOC(=O)CC/C(C)=C/Cc2c(OC)c(C)c3c(c2O[Si](c2ccccc2)(c2ccccc2)C(C)(C)C)C(=O)OC3)cc1` [Compound 5c, 4-Methoxyphenethyl (E)-6-(4-((tert-Butyldiphenylsilyl)oxy)-6-methoxy-7-methyl-3-oxo-1,3-dihydroisobenzofuran-5-yl)-4-methylhex-4-enoate] are 14.5 ± 4.95 µM, 43.5 ± 2.12 µM, 10.2 ± 1.06 µM and 39.5 ± 0.71 µM.
With `COc1c(C)c2c(c(O)c1C/C=C(\C)CCC(=O)ON1C(=O)c3ccccc3C1=O)C(=O)OC2` [Compound 6a, 1,3-Dioxoisoindolin-2-yl (E)-6-(4-Hydroxy-6-methoxy-7-methyl-3-oxo-1,3-dihydroisobenzofuran-5-yl)-4-methylhex-4-enoate], the IC50 is 4.85 ± 1.48 µM in [1] (Homo sapiens, 143B); 1.38 ± 0.6 µM in data set [3] (Homo sapiens, U2OS); 6.9 µM in data set [4] (Homo sapiens, SAOS-2, 72 h).
For `COc1c(C)c2c(c(O)c1C/C=C(\C)CCC(=O)OCCc1ccc(F)cc1)C(=O)OC2` [Compound 6b, 4-Fluorophenethyl (E)-6-(4-Hydroxy-6-methoxy-7-methyl-3-oxo-1,3-dihydroisobenzofuran-5-yl)-4-methylhex-4-enoate] the same measures were 2 ± 0.14 µM, 7 ± 2.12 µM and 5.75 ± 1.06 µM.
For the molecule `COc1ccc(CCOC(=O)CC/C(C)=C/Cc2c(O)c3c(c(C)c2OC)COC3=O)cc1` [Compound 6c, 4-Methoxyphenethyl (E)-6-(4-Hydroxy-6-methoxy-7-methyl-3-oxo-1,3-dihydroisobenzofuran-5-yl)-4-methylhex-4-enoate], the IC50 in [1] (Homo sapiens, 143B) worked out at 2.6 ± 0.28 µM; in data set [2] (Homo sapiens, HOS) it was 38 ± 11.3 µM; in [3] (Homo sapiens, U2OS), 7.35 ± 1.63 µM; in data set [4] (Homo sapiens, SAOS-2, 72 h), 9 ± 1.41 µM.
With `COc1c(C)c2c(c(O)c1C/C=C(\C)CCC(=O)O)C(=O)OC2` [MPA 1, Mycophenolic acid, reference compound], the 50% inhibitory concentration (IC50) in data set [1] (Homo sapiens, 143B) was 1.55 ± 0.49 µM; in data set [2] (Homo sapiens, HOS), 0.64 ± 0.08 µM; in data set [3] (Homo sapiens, U2OS) it was 0.68 ± 0.04 µM; in data set [4] (Homo sapiens, SAOS-2, 72 h) it was 4 ± 0.28 µM; in [5], 0.64 to 4 µM. The molecule also yielded a viability at 72 h, 0.1 µM in data set [6] of 74.3 ± 4.24%. Also, the viability at 72 h, 1 µM in data set [6] amounted to 20.1 ± 1.41%. In [6], the viability at 72 h, 10 µM worked out at 7.13 ± 0.67%. Further, in [6], the viability at 72 h, 100 µM was 3.38 ± 3.4%. Moreover, in data set [8], the Ki was found to be 0.136 µM.
As to “(E)-6-(4-((tert-Butyldimethylsilyl)oxy)-6-methoxy-7-methyl-3-oxo-1,3-dihydroisobenzofuran-5-yl)-4-methylhex-4-enoic acid [Compound 3b]”, the IC50 in data set [1] (143B cells, MTT) worked out at 4.74 ± 0.76 µM; in data set [2] (MNNG cells, MTT) it was 1.15 ± 0.35 µM; in data set [3] (U2OS cells, MTT), 2.96 ± 2.32 µM; in data set [4] (SaOS cells, MTT, 72 h), 4.58 ± 1.05 µM.
